Structures are written as SMILES. Active and inactive are the calls of the source.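 The calls were made as follows, unless noted: active = Her2 level under about 52% in both replicate screens, with viability over 70% of control (limit read from the data); inconclusive = Her2 under the limit in one screen only, or viability under 70%; inactive = Her2 level above the set limit.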

A short description of assay [1]: Her2 expression decrease, cell viability multiplex – SKBR3 breast tumor cells, AlphaScreen, ATP viability, primary screen (AID 461).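 As to Her2 level: lower value means less Her2 protein in the cells.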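 As to viability: percent of carrier control wells set as 100% viability.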 The conditions noted are these: SKBR3 Her2 protein level, 18-24 h, measured here: SKBR3 viability, ATP luminescence, at 10 µM. In general terms: Bead proximity is the source of the signal in Alpha formats.
Assay [2] addresses Receptor tyrosine-protein kinase erbB-2 (Homo sapiens) (UniProt P04626). Described as above. The conditions noted are these: 18-24 h, at 10 µM, stronger effect = lower value.
Assay [3] is described as follows: reduced viability of SK-BR-3 breast cancer cells – cell-based, 24 h, human, pilot screen (AID 572;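 active = viability at or below 10% of carrier control in both of two separate runs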;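 also: compound exposure lasted between 18 and 24 h rather than exactly 24 h; 100% = carrier-treated control wells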). The conditions noted are these: SK-BR-3 viability, CellTiter-Glo luminescence, at 10 µM, stronger effect = lower value. (In ATP-based viability assays light output follows the ATP content of the culture.)
A short description of assay [4]: HUVEC growth inhibition – cell-based, human, primary screen (AID 575;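 active = viability at or below 30% in both replicate assays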;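 also: 100% = median of untreated cell wells with 0.1% DMSO on each plate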). The conditions noted are these: HUVEC proliferation, CellTiter-Glo luminescence, 72 h; at 10 µM; stronger effect = lower value. The procedure, abridged:
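Material: primary human umbilical vein endothelial cells / Schedule: 72 h exposure, 37 °C, 5% CO2, 30 min RT equilibration / Signal: ATP-based CellTiter-Glo luminescent read / Read-out basis: percent of median DMSO-control luminescence / Control set: 32 DMSO-only cell-control wells (high), 32 MePR drug-control wells (low) per plate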

Assay [5] in a line: H69AR cell proliferation blockers – human, duplicate replicates, primary screen (AID 580;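 active = viability at or under a set limit in both replicates, limit being median viability minus 3 SD, cut at about 48% in these data, passing the limit was not always enough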;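 also: 100% = mean luminescence of untreated wells and 0% = no signal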). The conditions noted are these: H69AR lung tumor cells viability, ATP luminescence, 72 h; at 10 µM; stronger effect = lower value.
The nature of assay [6]: MRP1 drug-resistance reversers in H69AR cells – cell-based, doxorubicin co-treatment, pilot screen (AID 601;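 active = viability loss from added drug above about 55%, and viability with drug at most 40%, in both replicates, limit read from the data, passing the limit was not always enough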). The conditions noted are these: CellTiter-Glo, 72 h, at 10 µM; for differential viability (reversal): stronger effect = higher value.
Assay [7] in a line: yeast transport mutant growth inhibition pilot in 384-well plates, post-Golgi transport modulator project (AID 636; in the data active = inhibition above about 31%). The conditions noted are these: absorbance 615 nm, about 18 h, stronger effect = higher value.
A short description of assay [8]: growth suppression of yeast trafficking mutant, preliminary HTS, modulators of trafficking downstream of Golgi apparatus project, 1536-format plate, OD 615 nm (AID 637; in the data active = inhibition above about 30%). The conditions noted are these: yeast transport mutant growth, absorbance 615 nm, 18 h; stronger effect = higher value.
Where [9] appears, read: H69AR cells + 2 uM doxorubicin, measured here: viability with 2 uM doxorubicin, stronger effect = lower value.
Setting [10] is: H69AR cells, compound alone cytotoxicity.

Sequence of Receptor tyrosine-protein kinase erbB-2 (Homo sapiens) (P04626 whole entry, looked up): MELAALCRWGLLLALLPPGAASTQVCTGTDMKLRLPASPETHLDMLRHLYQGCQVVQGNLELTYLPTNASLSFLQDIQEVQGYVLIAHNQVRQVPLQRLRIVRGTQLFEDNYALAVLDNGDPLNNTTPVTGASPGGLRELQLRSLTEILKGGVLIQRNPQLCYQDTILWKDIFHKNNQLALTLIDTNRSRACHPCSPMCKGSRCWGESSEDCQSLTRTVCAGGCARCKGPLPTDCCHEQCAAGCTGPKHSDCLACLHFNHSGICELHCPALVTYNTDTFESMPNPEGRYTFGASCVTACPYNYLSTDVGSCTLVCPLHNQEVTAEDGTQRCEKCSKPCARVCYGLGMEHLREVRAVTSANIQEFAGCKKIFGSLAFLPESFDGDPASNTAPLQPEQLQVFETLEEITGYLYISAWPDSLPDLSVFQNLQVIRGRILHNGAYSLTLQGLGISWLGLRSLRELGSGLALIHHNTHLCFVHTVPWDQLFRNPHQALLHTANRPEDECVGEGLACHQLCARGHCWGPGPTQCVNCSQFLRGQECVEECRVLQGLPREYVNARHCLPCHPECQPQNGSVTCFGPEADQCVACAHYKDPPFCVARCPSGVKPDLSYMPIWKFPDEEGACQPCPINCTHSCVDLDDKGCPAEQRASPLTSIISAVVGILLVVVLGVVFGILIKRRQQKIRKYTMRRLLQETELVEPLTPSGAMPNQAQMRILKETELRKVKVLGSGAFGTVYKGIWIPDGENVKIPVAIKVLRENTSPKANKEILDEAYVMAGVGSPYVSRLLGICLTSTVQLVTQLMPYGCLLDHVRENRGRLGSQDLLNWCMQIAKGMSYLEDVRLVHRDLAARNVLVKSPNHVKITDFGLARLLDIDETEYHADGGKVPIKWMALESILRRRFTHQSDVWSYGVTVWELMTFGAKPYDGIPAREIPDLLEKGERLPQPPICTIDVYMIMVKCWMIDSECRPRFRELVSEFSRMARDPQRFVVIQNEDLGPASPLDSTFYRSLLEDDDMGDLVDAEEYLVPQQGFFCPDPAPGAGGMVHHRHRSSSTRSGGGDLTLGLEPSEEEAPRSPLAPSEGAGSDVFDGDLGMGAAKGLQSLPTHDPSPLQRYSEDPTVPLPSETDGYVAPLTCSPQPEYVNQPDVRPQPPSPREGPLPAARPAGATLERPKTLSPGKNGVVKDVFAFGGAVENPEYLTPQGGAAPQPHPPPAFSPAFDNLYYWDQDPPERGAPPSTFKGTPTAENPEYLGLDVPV

As a reminder, the viability is a read-out of living cells in per cent, often relative to untreated cells. By inhibition is commonly meant the change of the read-out against control, counted positive when it falls. With `CCOC(=O)C1=C(O)CCn2c1nc1ccccc12`, the viability in assay [1] was 122%; in assay [3], 122% (inactive); in assay [4] it was 101% (inactive); in assay [5] it was 101% (inactive); in assay [6] (setting [9]), 83.6%; in assay [6] (setting [10]) it was 101%. The Her2 level in assay [2] was 116% (inactive). Further, the differential viability (reversal) in assay [6] (H69AR cells + 2 uM doxorubicin) was 17.7% (inactive). In addition, the inhibition in assay [7] is -8.9% (inactive); in assay [8], 0% (inactive).

For the compound `O=C(CCN1CCN(C(=O)c2ccco2)CC1)Nc1ccc(F)cc1`, the viability in assay [1] is 97.5%; in assay [3], 97.5% (inactive); in assay [4] it was 99.8% (inactive); in assay [5], 97% (inactive); in assay [6] (setting [9]), 90.9%; in assay [6] (setting [10]), 97%. Moreover, the Her2 level in assay [2] was 95% (inactive). Further, the differential viability (reversal) in assay [6] (H69AR cells + 2 uM doxorubicin) was 6.06% (inactive). Moreover, the results for the inhibition in assay [7] and in assay [8] were -4.93% (inactive) and 2.95% (inactive), respectively.

`CCCCCCC1/C(=N/O)CCC1C(=O)OC` (stereo not given): the viability in assay [1] was 108%; in assay [3], 108% (inactive); in assay [4] it was 109% (inactive); in assay [5] it was 83.2% (inactive); in assay [6] (setting [9]), 84.2%; in assay [6] (setting [10]), 83.2%. Besides, the Her2 level in assay [2] was 95.5% (inactive). In addition, the differential viability (reversal) in assay [6] (H69AR cells + 2 uM doxorubicin) was -1.02% (inactive). Moreover, the inhibition is -8.44% (inactive) in assay [7] and -5.71% (inactive) in assay [8].

In the case of `CCC(=O)N1CCNC(=O)C1CC(=O)Nc1ccc(C)c(Cl)c1` (stereo not given), the viability in assay [1] was 97%; in assay [3], 97% (inactive); in assay [4] it was 94.2% (inactive); in assay [5] it was 95.8% (inactive); in assay [6] (setting [9]) it was 90.8%; in assay [6] (setting [10]), 95.8%. Besides, in assay [2], the Her2 level was 122% (inactive). For the same compound, the differential viability (reversal) in assay [6] (H69AR cells + 2 uM doxorubicin) is 4.98% (inactive). The inhibition in assay [7] is -2.8% (inactive); in assay [8] it was -0.48% (inactive).

Take `CCSC1=NCN(CCCC(=O)O)CN1`: the viability in assay [1] is 118%; in assay [3] it was 118% (inactive); in assay [4], 96.3% (inactive); in assay [5] it was 99.9% (inactive); in assay [6] (setting [9]), 102%; in assay [6] (setting [10]) it was 99.9%. Also, the Her2 level in assay [2] is 100% (inactive). In addition, in assay [6] (H69AR cells + 2 uM doxorubicin), the differential viability (reversal) was -1.83% (inactive). Further, the inhibition in assay [7] is 0.13% (inactive); in assay [8] it was -0.16% (inactive).

In the case of `Cn1c(SCc2ccc3c(c2)OCO3)nnc1-c1ccccc1`, the viability in assay [1] was 99.5%; in assay [3], 99.5% (inactive); in assay [4] it was 99.1% (inactive); in assay [5], 96.2% (inactive); in assay [6] (setting [9]), 84.4%; in assay [6] (setting [10]), 96.2%. In addition, the Her2 level in assay [2] is 108% (inactive). Further, in assay [6] (H69AR cells + 2 uM doxorubicin), the differential viability (reversal) was 11.7% (inactive). Moreover, the values for the inhibition in assay [7] and in assay [8] were 1.45% (inactive) and -1.11% (inactive), respectively.

In the case of `Cc1sc2ncnc(OCC(=O)N3CCN(S(=O)(=O)c4ccccc4)CC3)c2c1C`, the viability was 69.5% in assay [1]; 69.5% (inactive) in assay [3]; 100% (inactive) in assay [4]; 92.7% (inactive) in assay [5]; 80.7% in assay [6] (setting [9]); 92.7% in assay [6] (setting [10]). For the same compound, the Her2 level in assay [2] is 84.5% (inactive). Besides, the differential viability (reversal) in assay [6] (H69AR cells + 2 uM doxorubicin) was 12% (inactive). The inhibition in assay [7] was -1.32% (inactive); in assay [8], 0.95% (inactive).

`NC(=O)NC(=O)CSc1cccc(C(F)(F)F)c1`: the viability in assay [1] is 138%; in assay [3], 138% (inactive); in assay [4], 90.1% (inactive); in assay [5], 88.2% (inactive); in assay [6] (setting [9]), 87.2%; in assay [6] (setting [10]), 88.2%. For the same compound, the Her2 level in assay [2] was 94.5% (inactive). Further, the differential viability (reversal) in assay [6] (H69AR cells + 2 uM doxorubicin) was 1.01% (inactive). The inhibition in assay [7] is -8.63% (inactive); in assay [8] it was 2.22% (inactive).

As for `Cn1cccc1Cc1nnc(SCC(=O)Nc2ccc(F)cc2F)n1-c1ccc(F)cc1`, the viability in assay [1] is 84%; in assay [3] it was 84% (inactive); in assay [4] it was 81.6% (inactive); in assay [5] it was 94.8% (inactive); in assay [6] (setting [9]), 93.5%; in assay [6] (setting [10]) it was 94.8%. For the same compound, the Her2 level in assay [2] was 90.5% (inactive). For the same compound, in assay [6] (H69AR cells + 2 uM doxorubicin), the differential viability (reversal) is 1.3% (inactive). The inhibition is -1.03% (inactive) in assay [7] and -3.5% (inactive) in assay [8].

On to `Cc1cc(C)c(OCC(=O)Nc2ccc3c(c2)OCO3)cc1C`, for which the viability is 106% in assay [1]; 106% (inactive) in assay [3]; 92% (inactive) in assay [4]; 84.5% (inactive) in assay [5]; 88% in assay [6] (setting [9]); 84.5% in assay [6] (setting [10]). The Her2 level in assay [2] is 116% (inactive). In addition, the differential viability (reversal) in assay [6] (H69AR cells + 2 uM doxorubicin) was -3.51% (inactive). Moreover, the results for the inhibition in assay [7] and in assay [8] were -4% (inactive) and -11.4% (inactive), respectively.

As to `CCOC(=O)c1ccc(N2C(=O)CC(NC3CCN(C(=O)c4ccc(F)cc4)CC3)C2=O)cc1` (stereo not given), the viability in assay [1] is 102%; in assay [3] it was 102% (inactive); in assay [4] it was 103% (inactive); in assay [5], 110% (inactive); in assay [6] (setting [9]), 96%; in assay [6] (setting [10]), 110%. In assay [2], the Her2 level was 126% (inactive). Also, the differential viability (reversal) in assay [6] (H69AR cells + 2 uM doxorubicin) was 14% (inactive). Moreover, the inhibition was 1.45% (inactive) in assay [7] and -5% (inactive) in assay [8].

`CCCCOCCCNC(=O)c1cccs1`: the viability in assay [1] was 103%; in assay [3], 103% (inactive); in assay [4] it was 97.8% (inactive); in assay [5], 104% (inactive); in assay [6] (setting [9]) it was 92.5%; in assay [6] (setting [10]), 104%. In addition, the Her2 level in assay [2] was 102% (inactive). Further, in assay [6] (H69AR cells + 2 uM doxorubicin), the differential viability (reversal) is 11.5% (inactive). In addition, the inhibition is -2.21% (inactive) in assay [7] and -3.17% (inactive) in assay [8].

Take `O=C1CCc2cc(S(=O)(=O)N3CCC(C(=O)Nc4nccs4)CC3)ccc2N1`: the viability in assay [1] is 98%; in assay [3], 98% (inactive); in assay [4] it was 110% (inactive); in assay [5] it was 85.3% (inactive); in assay [6] (setting [9]) it was 80.3%; in assay [6] (setting [10]) it was 85.3%. The Her2 level in assay [2] was 105% (inactive). Further, in assay [6] (H69AR cells + 2 uM doxorubicin), the differential viability (reversal) is 4.98% (inactive). Moreover, the values for the inhibition in assay [7] and in assay [8] were -1.67% (inactive) and -1.17% (inactive), respectively.

Regarding `CC(C)N(C=O)C1(C(=O)NC2CCCCC2)CCCCC1`, the viability in assay [1] is 100%; in assay [3], 100% (inactive); in assay [4] it was 97.9% (inactive); in assay [5] it was 112% (inactive); in assay [6] (setting [9]), 97.9%; in assay [6] (setting [10]), 112%. In addition, the Her2 level in assay [2] was 106% (inactive). Further, the differential viability (reversal) in assay [6] (H69AR cells + 2 uM doxorubicin) was 13.7% (inactive). The inhibition in assay [7] is -0.53% (inactive); in assay [8] it was -6.61% (inactive).

Turning to `CC(=O)Nc1cc2c(nc1C)nc(C)n2Cc1ccc(Br)cc1`, the viability in assay [1] was 76%; in assay [3], 76% (inactive); in assay [4], 90% (inactive); in assay [5] it was 108% (inactive); in assay [6] (setting [9]) it was 95.3%; in assay [6] (setting [10]), 108%. In assay [2], the Her2 level was 88% (inactive). Besides, the differential viability (reversal) in assay [6] (H69AR cells + 2 uM doxorubicin) is 12.7% (inactive). For the same compound, the values for the inhibition in assay [7] and in assay [8] were -4.4% (inactive) and 0.33% (inactive), respectively.

The record behind these values is PubChem BioAssay.
